Series [1] deals with HUVEC. The series can be described thus: Cytoprotective activity against H2O2-induced oxidative stress in HUVEC cells after 18 hrs by Cell-Titer Blue assay. Type of series: functional, cell-based. Conditions: Homo sapiens. An outline of the steps: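 Confluent HUVEC (population doublings 2–5, gelatin-coated 96-well) pretreated 5 h at 37 °C with compound at 1, 5, 20, 40 and 60 µM (DMSO stock diluted in MCDB 131), washed twice, exposed to 2 mM H2O2 for 1 h at 37 °C, then 18 h recovery in complete MCDB 131. Viability by 10% CellTiter-Blue fluorescence. % cytoprotection = (well − DMSO+H2O2 mean)/DMSO-only mean. EC50 by linear regression of first three points.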

The test system of series [2] is HUVEC. The series can be described thus: Cytoprotective activity against H2O2-induced oxidative stress in HUVEC cells at 20 uM after 18 hrs by Cell-Titer Blue assay. Type of series: functional, cell-based. Conditions: Homo sapiens. In outline: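 Confluent HUVEC (passage doublings 2–5) incubated 5 h at 37 °C with compound at 20 µM in MCDB 131 (from DMSO stock), washed twice with MCDB 131, then 2 mM H2O2 for 1 h at 37 °C. H2O2 removed, cells recovered 18 h in complete medium. Viability by 10% CellTiter-Blue fluorescence, compared with vehicle+H2O2 and unexposed cells. Mean ± SD, ANOVA with Tukey-Kramer.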

The test system of series [3] is HUVEC. The series can be described thus: Cytotoxicity against HUVEC cells at 10 to 60 uM after 24 hrs by Cell-Ttiter blue assay. In kind it is cell-based. As to conditions: human. An outline of the steps: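 Confluent HUVEC (population doublings 2–5) exposed 24 h at 37 °C to compound at 10, 20, 40 or 60 µM, diluted from DMSO stock into MCDB 131 (vehicle 0.1% DMSO). Medium replaced with 10% CellTiter-Blue for 2 h at 37 °C, fluorescence read at ex 545/em 590 nm. Viability expressed as % of vehicle control; below 90% of control scored toxic.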

Structures are written as SMILES. The source made the active and inactive calls. No cut-off for these calls is given here.

With `O=C(/C=C/c1ccc(O)c(O)c1)OCCc1ccccc1` [CAFFEIC ACID PHENETHYL ESTER], the EC50 (in general, the concentration giving half of the maximal effect) in the series on HUVEC [1] turned out to be 8 µM. In other words, the single-digit micromolar range.

With `O=C(/C=C/c1ccc(O)c(O)c1)NCCc1ccccc1` [CAFFEIC ACID PHENETHYL AMIDE], the half-maximal effective concentration (EC50) in the series with HUVEC [1] amounted to 2 µM.

For `O=C(/C=C/c1cc(O)c(O)cc1F)NCCc1ccccc1`, the outcome with HUVEC [2] was Active.

On to `O=C(/C=C/c1ccc(O)c(F)c1)NCCc1ccccc1`, for which, in the series on HUVEC [2], the result was Active.

As to `O=C(/C=C/c1cc(O)c(O)c(F)c1)NCCc1ccccc1`, the Activity result in the series on HUVEC [3] is “Toxic”. Further, the result in the series with HUVEC [2] was Active.

For the origin of these results see ChEMBL document CHEMBL1250435, “Synthesis of a series of caffeic acid phenethyl amide (CAPA) fluorinated derivatives: comparison of cytoprotective effects to caffeic acid phenethyl ester (CAPE)” (Bioorg Med Chem, 2010).
